# Published values from different studies.
# Lines come from different studies, so protocols differ.
# Target: Ephrin type-B receptor 4 (EPHB4, Homo sapiens, UniProt P54760)
# One construct used (P54760 16-987): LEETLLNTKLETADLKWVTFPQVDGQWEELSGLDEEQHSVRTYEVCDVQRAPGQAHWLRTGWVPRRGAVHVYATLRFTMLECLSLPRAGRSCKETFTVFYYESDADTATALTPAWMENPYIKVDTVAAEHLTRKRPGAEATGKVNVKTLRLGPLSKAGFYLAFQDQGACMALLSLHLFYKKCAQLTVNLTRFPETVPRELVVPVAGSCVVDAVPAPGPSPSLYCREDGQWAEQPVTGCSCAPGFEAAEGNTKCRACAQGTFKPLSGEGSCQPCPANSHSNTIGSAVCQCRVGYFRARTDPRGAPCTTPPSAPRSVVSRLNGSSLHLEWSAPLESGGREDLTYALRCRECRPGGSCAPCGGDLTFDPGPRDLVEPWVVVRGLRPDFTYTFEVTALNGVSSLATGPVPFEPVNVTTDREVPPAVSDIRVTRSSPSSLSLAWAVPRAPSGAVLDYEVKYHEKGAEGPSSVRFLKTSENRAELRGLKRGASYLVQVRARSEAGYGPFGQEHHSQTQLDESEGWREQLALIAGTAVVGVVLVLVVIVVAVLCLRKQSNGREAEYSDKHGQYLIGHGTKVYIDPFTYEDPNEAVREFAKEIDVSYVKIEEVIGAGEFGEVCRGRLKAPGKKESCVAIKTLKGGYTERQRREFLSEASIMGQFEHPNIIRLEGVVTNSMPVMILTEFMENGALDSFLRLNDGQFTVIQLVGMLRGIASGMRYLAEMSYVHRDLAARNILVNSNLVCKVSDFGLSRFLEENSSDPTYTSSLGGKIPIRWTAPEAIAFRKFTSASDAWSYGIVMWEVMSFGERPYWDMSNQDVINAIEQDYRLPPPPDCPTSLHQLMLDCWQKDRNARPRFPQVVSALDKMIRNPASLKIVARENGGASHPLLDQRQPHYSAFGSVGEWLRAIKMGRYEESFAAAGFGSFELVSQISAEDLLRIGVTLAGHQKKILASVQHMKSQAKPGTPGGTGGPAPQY
SMILES,effect on,method,tested at,remaining binding [%]
O=C(c1ccc(Nc2nccc(-c3cc4ccccc4s3)n2)cc1)N1CCC(N2CCCC2)CC1,binding,competition with immobilised ligand,1 µM,87
CC1=C(C#N)C(c2ccc3c(c2)c(NC(=O)c2ccccc2C)nn3C)C(C#N)=C(C)N1,cell-free assay,competition with immobilised ligand,1 µM,97
CC1CCCN1c1nccc(-c2cnn3ncccc23)n1 (stereo not drawn),binding,,1 µM,100
COc1cnc(Nc2cccc(S(N)(=O)=O)c2)nc1N1CCN(c2ccccc2)CC1,binding,competition with immobilised ligand,1 µM,96
CCN1CCN(Cc2ccc(C(=O)Nc3ccc(C)c(Oc4ccc5c(c4)CC(=O)N5)c3)cc2C(F)(F)F)CC1,binding,competition with immobilised ligand,1 µM,90
O=C(O)[C@@H]1[C@@H](Cn2nnc3ccccc3c2=O)CC[C@H]1C(=O)c1ccc(OCCC2CCOCC2)cc1,cell-free assay,competition with immobilised ligand,1 µM,100
CN(C)c1nccc(-c2cnc3ncccn23)n1,binding,,1 µM,100
O=C(c1ccc(Nc2ncc(Cl)c(-c3ccc(Cl)s3)n2)cc1)N1CCC(N2CCCC2)CC1,binding,competition with immobilised ligand,1 µM,67
F[C@@H]1CCN(c2nccc(-c3cnn4ncccc34)n2)C1,binding,,1 µM,90
C[C@@H](c1ccc(-n2cnc3c(N)ncnc32)cc1)N1CCc2nn(C)c(Cc3ccccc3)c2C1=O,binding,competition with immobilised ligand,0.1 µM,95
O=C(NCCCN1CCOCC1)c1ccc(Nc2nccc(-c3cc4ccccc4s3)n2)cc1,binding,competition with immobilised ligand,1 µM,78
C=CC(=O)N1CCC(C(=O)NCC(=O)N2CCN(c3nc(-c4cnc(N)nc4C(F)F)nc(N4CCOCC4)n3)CC2)CC1,binding,competition with immobilised ligand,1 µM,100
Cc1noc([C@H]2C[C@@H](c3ccc(C(F)(F)F)cc3)CN(C(=O)N3CCS(=O)(=O)C3)C2)n1,cell-free assay,competition with immobilised ligand,1 µM,100
COc1ccnn2ncc(-c3ccnc(N(C)C)n3)c12,binding,,1 µM,86
O=c1nc(-c2ccccn2)sc2ccccc12,cell-free assay,competition with immobilised ligand,1 µM,100
CNC(=O)[C@@H]1CC[C@@H](n2c(-c3ccc4cnccc4c3)nc3ccc(C(=O)NCc4cccc(C(N)=O)c4)cc32)C1,binding,competition with immobilised ligand,1 µM,100
c1cnn2ncc(-c3ccnc(N4CCC45COC5)n3)c2c1,binding,,1 µM,92
CCCCN(CCCC)C(=O)CN1C[C@@H](c2cc(OC)c3c(c2)OCO3)[C@H](C(=O)O)[C@H]1CC(C)(C)CCC,cell-free assay,competition with immobilised ligand,1 µM,98.5
O=C(Nc1c[nH]nc1C(=O)NC1CCNCC1)c1cc(F)cc(F)c1,binding,competition with immobilised ligand,1 µM,100
CCC(=O)N[C@H]1CC[C@@H](C(=O)N(C)c2ccc(-c3nc4ccccc4o3)cc2)C1,cell-free assay,competition with immobilised ligand,1 µM,73
C[C@@H]1CCN(c2nccc(-c3cnn4ncccc34)n2)C1,binding,,1 µM,100
